Measurements from article PMC4629469 (Bioorganic & medicinal chemistry letters, 2015).

Assays:
[1] = target: T1, M1 recombinant human mAChRs (Homo sapiens, UniProt P11229); experiment: [3H]NMS binding to CHO cell membranes expressing M1 mAChR; conditions: vs compound 1
T1 sequence (P11229 1-460): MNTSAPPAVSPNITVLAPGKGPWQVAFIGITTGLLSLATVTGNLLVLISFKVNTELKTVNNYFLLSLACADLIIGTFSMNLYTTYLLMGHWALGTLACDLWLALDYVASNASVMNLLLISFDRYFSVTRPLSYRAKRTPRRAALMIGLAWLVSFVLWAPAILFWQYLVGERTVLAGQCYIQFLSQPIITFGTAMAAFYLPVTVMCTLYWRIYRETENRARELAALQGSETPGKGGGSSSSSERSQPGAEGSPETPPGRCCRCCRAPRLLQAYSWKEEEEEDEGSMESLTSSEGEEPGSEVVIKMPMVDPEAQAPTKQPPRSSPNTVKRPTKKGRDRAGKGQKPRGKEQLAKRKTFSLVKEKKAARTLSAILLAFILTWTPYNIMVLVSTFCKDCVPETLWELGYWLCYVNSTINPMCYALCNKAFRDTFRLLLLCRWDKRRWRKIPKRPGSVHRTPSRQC

[2] = target: M3 recombinant human mAChRs (Homo sapiens, UniProt P20309); experiment: [3H]NMS binding to CHO cell membranes expressing M3 mAChR; conditions: vs compound 1
Chain of M3 recombinant human mAChRs (P20309 whole entry): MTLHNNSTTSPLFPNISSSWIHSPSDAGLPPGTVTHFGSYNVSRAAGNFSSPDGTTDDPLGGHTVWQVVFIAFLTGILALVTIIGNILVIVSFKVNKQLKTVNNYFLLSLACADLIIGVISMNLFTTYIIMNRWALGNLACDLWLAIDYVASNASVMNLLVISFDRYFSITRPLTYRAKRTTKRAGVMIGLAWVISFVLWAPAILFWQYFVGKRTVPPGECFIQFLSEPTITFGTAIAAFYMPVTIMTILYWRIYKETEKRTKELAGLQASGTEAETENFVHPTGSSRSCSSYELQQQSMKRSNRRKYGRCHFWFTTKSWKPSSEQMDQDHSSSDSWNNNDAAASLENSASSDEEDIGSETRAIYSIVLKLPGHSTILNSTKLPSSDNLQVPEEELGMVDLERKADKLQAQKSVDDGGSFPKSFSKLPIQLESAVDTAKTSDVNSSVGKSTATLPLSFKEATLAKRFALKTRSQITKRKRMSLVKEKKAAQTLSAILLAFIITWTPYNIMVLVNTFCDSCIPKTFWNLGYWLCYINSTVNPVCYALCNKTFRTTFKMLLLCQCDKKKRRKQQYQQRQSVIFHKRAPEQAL

[3] = target: T2, M5 recombinant human mAChRs (Homo sapiens, UniProt P08912); experiment: [3H]NMS binding to CHO cell membranes expressing M5 mAChR; conditions: vs compound 1
T2 sequence (P08912 1-532): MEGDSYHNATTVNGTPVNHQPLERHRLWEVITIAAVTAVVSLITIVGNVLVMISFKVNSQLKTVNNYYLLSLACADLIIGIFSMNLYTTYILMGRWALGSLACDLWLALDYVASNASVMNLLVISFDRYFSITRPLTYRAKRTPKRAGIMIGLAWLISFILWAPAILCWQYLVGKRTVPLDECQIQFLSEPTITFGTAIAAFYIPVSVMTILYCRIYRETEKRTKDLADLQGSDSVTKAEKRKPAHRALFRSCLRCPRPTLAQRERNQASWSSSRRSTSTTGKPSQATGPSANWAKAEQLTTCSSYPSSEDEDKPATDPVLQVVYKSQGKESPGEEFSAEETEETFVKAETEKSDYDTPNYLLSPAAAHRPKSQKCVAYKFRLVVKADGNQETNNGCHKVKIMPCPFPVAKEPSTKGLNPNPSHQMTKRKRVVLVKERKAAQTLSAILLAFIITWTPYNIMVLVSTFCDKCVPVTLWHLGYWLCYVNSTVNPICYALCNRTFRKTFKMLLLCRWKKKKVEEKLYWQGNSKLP

[4] = system: M1, M3, and M5 human mAChRs; experiment: [3H]NMS binding, comparison over all three mAChR subtypes
How it was run: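 Membranes from CHO cells stably expressing recombinant human M1, M3 or M5 mAChR. Inhibition of [3H]N-methylscopolamine binding by the test compound gives IC50, which is converted to Ki by the Cheng–Prusoff equation. Ki is the mean ± SEM of three independent experiments, each run in duplicate. Subtype comparisons use these Ki values at each receptor.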

| Compound | fold higher affinity at M1 compared with compound 1 [1] | fold higher affinity at M3 compared with compound 1 [2] | decrease of affinity at M5 compared with compound 1 [3] | subtype selectivity ([4]; M5 over M1 and M3) | fold increase in affinity of the reverse ester ([4]; 6a vs 4a, all three mAChRs) |
| --- | --- | --- | --- | --- | --- |
| COc1ccc(CCOC(=O)C2(c3ccccc3)CCN(C)CC2)cc1OC [Compound 4a] | 2 fold | 19 fold | 30% | not subtype selective | – |
| COc1ccc(CCC(=O)OCC2(c3ccccc3)CCN(C)CC2)cc1OC [Compound 6a] | – | – | – | – | 1 to 3 fold |
